Reference: ChEMBL document CHEMBL1759944, “Structure-activity relationship of 2,4,5-trioxoimidazolidines as inhibitors of thymidine phosphorylase” (Eur J Med Chem, 2011)
Counter-ions that a name gives are not always drawn.

target: Thymidine phosphorylase (Escherichia coli K-12, UniProt P07650); assay: Inhibition of Escherichia coli Thymidine phosphorylase by spectrophotometry; settings: not given
In short: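 E. coli TP (0.22 units) added to start a 1 ml reaction containing […] and inhibitor in 0.1 M potassium phosphate, pH 7.4. Loss of thymidine absorbance followed at 265 nm, 25 °C, in a thermostatted cuvette. IC50 obtained from inhibition curves by enzyme kinetics analysis.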

Chain of Thymidine phosphorylase (P07650 whole entry): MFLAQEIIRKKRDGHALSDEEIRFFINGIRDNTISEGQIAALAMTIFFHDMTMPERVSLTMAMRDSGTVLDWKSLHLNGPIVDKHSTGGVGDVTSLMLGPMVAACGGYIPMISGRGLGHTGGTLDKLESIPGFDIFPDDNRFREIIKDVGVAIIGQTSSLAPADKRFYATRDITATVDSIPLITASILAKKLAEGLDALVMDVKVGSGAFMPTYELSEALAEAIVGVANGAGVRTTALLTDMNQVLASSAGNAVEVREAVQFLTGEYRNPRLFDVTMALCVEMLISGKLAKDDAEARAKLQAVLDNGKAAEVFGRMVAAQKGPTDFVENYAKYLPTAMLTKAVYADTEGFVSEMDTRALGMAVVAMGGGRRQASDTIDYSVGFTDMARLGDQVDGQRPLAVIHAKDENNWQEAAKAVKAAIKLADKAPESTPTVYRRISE

Q: `O=C(O)CN1C(=O)C(=O)N(Cc2cccc(Cl)c2)C1=O` was tested. Which IC50 did it give?
A: Its IC50 is “Active”.

same assay, conditions: read-out: IC50

Q: `NC(=O)CCN1C(=O)C(=O)N(Cc2cccc(Cl)c2)C1=O` was tested. Which IC50 did it give?
A: The IC50 was 66 µM.

Q: Which IC50 does the source give for `CCOC(=O)CN1C(=O)C(=O)N(Cc2cccc(Cl)c2)C1=O` here?
A: The IC50 was 292 µM.

Q: Which IC50 does the source give for `N=C1CCCN1Cc1[nH]c(=O)[nH]c(=O)c1Cl` [TIPIRACIL HYDROCHLORIDE] here?
A: Its IC50 is 0.036 µM.

Q: With `Cc1ccccc1CN1C(=O)C(=O)N(CC(=O)O)C1=O` as the compound, how does the IC50 read?
A: The IC50 was 236 µM.

Q: `NC(=O)CCN1C(=O)C(=O)N(CCc2ccccc2)C1=O` was tested. Which IC50 did it give?
A: The IC50 was 40 µM.

Q: With `O=C1NC(=O)N(Cc2cccc(Cl)c2)C1=O` as the compound, how does the IC50 read?
A: Its IC50 is 117 µM.

Q: For `O=C(O)CN1C(=O)C(=O)N(Cc2ccccc2)C1=O`, which IC50 is on record?
A: Its IC50 is 264 µM.

Q: For `O=C(O)CN1C(=O)C(=O)N(CCc2ccccc2)C1=O`, which IC50 is on record?
A: The IC50 was 85 µM.

Q: For `O=C1NC(=O)N(CCc2ccccc2)C1=O`, which IC50 is on record?
A: Its IC50 is 103 µM.

Q: With `CCOC(=O)CN1C(=O)C(=O)N(Cc2ccccc2)C1=O` as the compound, how does the IC50 read?
A: The IC50 was 342 µM.

Q: With `CCOC(=O)CN1C(=O)C(=O)N(CCc2ccccc2)C1=O` as the compound, how does the IC50 read?
A: Its IC50 is 357 µM.

Q: For `NC(=O)CCN1C(=O)C(=O)N(Cc2ccccc2)C1=O`, which IC50 is on record?
A: The IC50 was 106 µM.

Q: For `Cc1ccccc1CN1C(=O)NC(=O)C1=O`, which IC50 is on record?
A: Its IC50 is 128 µM.

Q: How did the IC50 turn out when `Cc1ccccc1CN1C(=O)C(=O)N(CCC(N)=O)C1=O` was run?
A: Its IC50 is 88 µM.

Q: With `O=C1NC(=O)N(Cc2ccccc2)C1=O` as the compound, how does the IC50 read?
A: Its IC50 is 115 µM.

Q: Which IC50 does the source give for `CCOC(=O)CN1C(=O)C(=O)N(Cc2ccccc2C)C1=O` here?
A: The IC50 was 303 µM.
